Values belong to the substance of their own block, whether it stands above or below them.
Legend:
Assay type in all cases: biochemical
PRMT8 [1] = molecular target: T1, PRMT8 (Homo sapiens, UniProt Q9NR22); assay: PRMT8 single-point radioactive methylation assay; conditions: compared with the unmodified peptide
human recombinant PRMT1 = human recombinant PRMT1 (Homo sapiens, UniProt Q99873); assay: PRMT1 single-point radioactive methylation assay; conditions: compared with the unmodified peptide
Chain of human recombinant PRMT1 (Q99873 whole entry, the tested form may be a part): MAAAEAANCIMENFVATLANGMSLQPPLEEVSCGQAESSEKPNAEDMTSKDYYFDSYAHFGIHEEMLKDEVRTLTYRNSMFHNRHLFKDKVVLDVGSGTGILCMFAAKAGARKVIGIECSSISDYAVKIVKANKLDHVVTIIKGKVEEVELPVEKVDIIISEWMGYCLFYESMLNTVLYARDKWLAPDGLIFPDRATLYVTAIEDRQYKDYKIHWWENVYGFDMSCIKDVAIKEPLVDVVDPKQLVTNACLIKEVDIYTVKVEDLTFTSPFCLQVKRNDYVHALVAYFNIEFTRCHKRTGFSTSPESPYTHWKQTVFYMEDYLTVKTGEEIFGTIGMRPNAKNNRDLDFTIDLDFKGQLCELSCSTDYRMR

[2] = molecular target: T2, truncated PRMT3 (residues 211–531) (Homo sapiens, UniProt O60678); assay: PRMT3 single-point radioactive methylation assay; conditions: 0.05 μM PRMT3, 5 μM [14C]-SAM, 10 μM peptide, 30 °C, 35 min
T2 sequence (O60678 211-531): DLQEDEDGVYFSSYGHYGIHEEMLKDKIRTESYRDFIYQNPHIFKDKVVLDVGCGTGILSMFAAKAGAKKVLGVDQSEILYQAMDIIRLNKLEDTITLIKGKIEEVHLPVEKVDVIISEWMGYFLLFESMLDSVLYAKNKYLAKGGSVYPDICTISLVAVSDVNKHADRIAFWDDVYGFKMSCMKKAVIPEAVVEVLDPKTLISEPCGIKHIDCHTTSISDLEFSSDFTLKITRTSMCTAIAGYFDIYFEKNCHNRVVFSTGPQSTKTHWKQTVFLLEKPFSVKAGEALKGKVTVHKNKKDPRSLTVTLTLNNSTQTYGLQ

PRMT8 [3] = molecular target: T1, PRMT8; assay: PRMT8 steady-state kinetics, radioactive filter-binding methylation assay; conditions: 0.05 μM PRMT8, 15 μM [14C]-SAM, 35 min, 30 °C; data not shown
Summary of the method: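 Recombinant His-tagged PRMT8 was expressed in E. coli BL21(DE3) and Ni-NTA purified. Reactions were run in 50 mM HEPES pH 8, 10 mM NaCl, 0.5 mM EDTA, 0.5 mM DTT with 0.25–16 μM N-acetylated H4(1–20) peptide (unmodified, K5me or K5ac), initiated with enzyme. They were isopropanol-quenched, P81 filter-bound, washed with NaHCO3 pH 9 and scintillation-counted against [14C]-SAM reference. Rates were Hill-fitted, at least duplicate.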

[4] = molecular target: T2, truncated PRMT3 (residues 211–531); assay: PRMT3 steady-state kinetics, radioactive filter-binding methylation assay
Summary of the method: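 E. coli-expressed His-tagged PRMT3 (residues 211–531) was used. Reactions in 50 mM HEPES pH 8, 10 mM NaCl, 0.5 mM EDTA, 0.5 mM DTT contained 0.25–8 μM N-acetylated H4(1–20) peptide (unmodified, K5me or K5ac). Products were P81 filter-bound, washed with NaHCO3 pH 9 and scintillation-counted. Rates (product/[E] per min) were fitted to the Hill or Michaelis-Menten equation, at least duplicate.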

T1 sequence (Q9NR22 whole entry): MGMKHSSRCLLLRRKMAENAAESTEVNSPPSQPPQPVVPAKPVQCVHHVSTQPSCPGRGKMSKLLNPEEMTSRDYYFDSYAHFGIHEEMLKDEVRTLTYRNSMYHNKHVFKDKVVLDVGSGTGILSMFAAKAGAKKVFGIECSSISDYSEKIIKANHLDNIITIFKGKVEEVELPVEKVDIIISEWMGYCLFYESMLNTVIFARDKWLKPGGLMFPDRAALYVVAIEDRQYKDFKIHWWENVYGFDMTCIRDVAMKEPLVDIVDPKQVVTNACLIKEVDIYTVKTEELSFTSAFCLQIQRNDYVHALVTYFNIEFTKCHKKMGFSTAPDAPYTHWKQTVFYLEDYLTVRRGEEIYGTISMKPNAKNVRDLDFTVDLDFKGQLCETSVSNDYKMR

Substance: Ac-H4(1-21): N-terminally acetylated histone H4 peptide, residues 1-21
effect of the modification on arginine methylation by PRMT8 (PRMT8 [1]): did not strongly affect arginine methylation
effect of the modification on arginine methylation by PRMT1 (human recombinant PRMT1): did not strongly affect arginine methylation

Substance: Ac-SGRGKmeGGKGLGKGGAKRHRK [Ac-H4(1-20)K5me]
increase in arginine methylation in comparison to Ac-H4(1-20) [2]: over 5 fold
peptide concentration above which substrate inhibition appeared (PRMT8 [3]): above 4 μM
peptide concentration above which substrate inhibition appeared ([4]; 0.05 μM PRMT3, 15 μM [14C]-SAM, 35 min, 30 °C, data not shown): above 8 μM
increase of kcat in comparison to Ac-H4(1-20) ([4]; PRMT3, Hill fit): 3 fold
catalytic efficiency higher than Ac-H4(1-20) ([4]; PRMT3, kcat/K0.5): ~4 fold

increase of K0.5 in comparison to Ac-H4(1-20) ([4]; PRMT3, Hill fit): 2 fold
Substance: Ac-SGRGKacGGKGLGKGGAKRHRK [Ac-H4(1-20)K5ac]

Reference: PMC5776680 (Biochemistry, 2017)
